Source: publication PMC12399195 (Acta Pharmaceutica Sinica. B, 2025)
Substitutions are numbered along the chain they refer to.

Columns and labels:
[1] = system: MC3T3-E1 cells; test: ALP staining, osteoblast differentiation in DXMS-challenged MC3T3-E1 cells; type: cell-based; details: 7 days
Method in brief: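 MC3T3-E1 cells were kept in DMEM with 10% FBS and 1% penicillin–streptomycin at 37 °C under 5% CO₂. Cells were seeded at 2×10^3 cells/well and grown 24 h, then switched to inducible medium. DXMS and test compound were added together for seven days, with medium changed every two days. Cells were fixed 15 min in 4% paraformaldehyde at room temperature, PBS-washed, BCIP/NBT ALP-stained, imaged and quantified.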

[2] = target: T1, Notum (Homo sapiens, UniProt Q6P988); test: Notum inhibition assay, OPTS as substrate; type: biochemical
T1 sequence (Q6P988 20-496): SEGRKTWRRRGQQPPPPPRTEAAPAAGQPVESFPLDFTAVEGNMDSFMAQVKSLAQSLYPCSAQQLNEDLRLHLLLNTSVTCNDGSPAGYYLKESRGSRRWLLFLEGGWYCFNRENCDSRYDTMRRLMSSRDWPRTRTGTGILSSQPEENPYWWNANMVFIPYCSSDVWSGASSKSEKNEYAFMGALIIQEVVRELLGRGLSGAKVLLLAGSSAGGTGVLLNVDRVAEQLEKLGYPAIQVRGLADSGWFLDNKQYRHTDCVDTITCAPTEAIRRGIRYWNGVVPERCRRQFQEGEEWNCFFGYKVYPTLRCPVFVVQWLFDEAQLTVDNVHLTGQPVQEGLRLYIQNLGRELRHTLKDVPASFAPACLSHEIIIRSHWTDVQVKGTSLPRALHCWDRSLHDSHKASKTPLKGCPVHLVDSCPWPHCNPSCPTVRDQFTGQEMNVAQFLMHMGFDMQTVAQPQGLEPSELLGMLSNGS

[3] = target: T1, Notum; test: Notum inhibition assay, DO as fluorogenic substrate; type: biochemical
[4] = system: MC3T3-E1 cells; test: Cell viability; type: cell-based; details: for cytotoxicity towards MC3T3-E1 cells: 0–20 μmol/L, 96 h
[5] = system: healthy mice; test: Toxicity test in healthy mice; type: in vivo, C57BL/6J mice; details: 200 mg/kg oral
[6] = system: MC3T3-E1 cells; test: Alizarin red S staining, calcification in DXMS-challenged MC3T3-E1 cells; type: cell-based; details: DXMS-challenged (200 μmol/L) MC3T3-E1 cells, 21 days
[7] = Tissue distribution in mice after gavage; type: in vivo, C57BL/6J mice
Method in brief: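 Twenty male C57BL/6J mice (6 weeks, 18–20 g) were randomised into four groups: control, 1 h, 2 h and 3 h. Test compound in 0.5% CMC-Na was given once by gavage. Mice were anaesthetised at 0, 1, 2 or 3 h, and blood and organs including femur were removed. Samples were centrifuged at 20,000 × g, 4 °C, 30 min, and compound concentration was determined by LC–MS/MS.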

[8] = cited from earlier work
[9] = target: T2, F268G Notum (Homo sapiens, UniProt Q6P988, F268G); test: Inhibition of DO hydrolysis in F268G Notum mutant; type: biochemical
T2 sequence (Q6P988 20-496 F268G): T1 sequence (Q6P988 20-496) with F249G

[10] = system: Wnt/β-catenin signaling; type: cell-based; details: DXMS-challenged MC3T3-E1 cells, 7 days
[11] = system: CYPs; details: phase I metabolic systems, GSH trapping
[12] = system: DXMS-induced osteoporotic mice; test: In vivo anti-osteoporosis test in DXMS-induced osteoporotic mice; design: species or system C57BL/6J mice; details: for effect on weight loss induced by DXMS: five weeks
Method in brief: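 Male C57BL/6J mice (6 weeks) were held SPF at 25 ± 2 °C, 50 ± 10% humidity and 12 h/12 h light/dark, with 7 days acclimatisation. They were randomised into five groups. DXMS was given i.p. at 2.5 mg/kg, five times weekly for five weeks. Test compound was dosed orally daily; PTH1–34 was given i.p. After five weeks, serum, femurs and tibias were collected. Serum ALP, OT/BGT, OPG and Col-1A1 were measured by ELISA kits. Data are mean ± SD.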

[13] = IC50 (DO as probe), Notum-catalyzed DO hydrolysis
[14] = 5-MP 20 and 40 mg/kg oral daily, PTH 100 μg/kg/day i.p.
[15] = distal and mid-femur, vs DXMS-challenged mice
[16] = distal femur, DXMS-challenged mice

For `O=c1ccc2cc3ccoc3cc2o1` [Psoralen], the “effect on ALP levels (osteoblast differentiation)” value [1] was “relatively weak”, the IC50 [2] was 99.9 ± 10.8 nM and the IC50 [3, 13] was 108 ± 10.4 nM. The “cytotoxicity towards MC3T3-E1 cells” value [4] was “weak cytotoxicity”, the body weight ([5]; 14 consecutive days, mice) was “decreased significantly” and the death of mice ([5]; 14 consecutive days, mice) was “no death was observed”. For the same molecule, the “organ injury (H&E, pathological examination)” value ([5]; 14 consecutive days, mice) was “varying degrees of organ injury”, the “organ coefficients of the heart, liver and kidney” value ([5]; 14 days, vs control) was “remarkably elevated” and the “serum levels of ALP, CREA, UREA and TG” value ([5]; 14 days, vs control) was “elevate”. For the same molecule, the “serum levels of AST and ALT” value ([5]; 14 days, vs control) was “elevated”.

In the case of `COc1c2ccoc2cc2oc(=O)ccc12` [5-MP, 5-methoxypsoralen], the “effect on intracellular calcification (ARS staining)” value [6] is reported as “significantly reversed the intracellular calcium loss”, the concentration at 2 h ([7]; male, C57BL/6J, mouse, femur, po, 40 mg/kg) is reported as 8.3 nM and the concentration at 3 h ([7]; male, C57BL/6J, mouse, plasma, po, 40 mg/kg) is reported as 44.6 nM. For the same molecule, the tissue distribution ([7]; single oral dose 40 mg/kg, mice) was “high exposure in the plasma and the liver”, the “half-life (t1/2)” value [8] was 4.21 h and the “effect on ALP levels (osteoblast differentiation)” value [1] was “dose-dependently mitigate the reduced ALP levels”. The IC50 [2] was 11.2 ± 0.6 nM, the Ki [2] was 15.1 nM and the inhibition manner ([2]; inhibition kinetics, OPTS hydrolysis) was “competitive”. For the same molecule, the IC50 [9] was 1210 nM, the “mRNA levels of Notum, GSK3β, β-catenin, OPN and RUNX2” value [10] was “significantly reversed the abnormal mRNA levels” and the Ki [3] was 23.5 nM. For the same molecule, the IC50 [3, 13] was 18.7 ± 2.08 nM, the inhibition manner ([3]; inhibition kinetics, DO hydrolysis) was “competitive” and the “formation of reactive intermediates” value [11] was “did not detect reactive intermediates”. The “cytotoxicity towards MC3T3-E1 cells” value [4] was “weak cytotoxicity”, the “effect on weight loss induced by DXMS” value [12, 14] was “neither PTH (positive control for osteoporosis) nor 5-MP (20 and 40 mg/kg) could significantly reverse the weight loss” and the “serum levels of osteogenic markers (ALP, OT/BGT, OPG, Col-1A1)” value ([12]; 5-MP 20 and 40 mg/kg oral daily, PTH 100 μg/kg/day i.p., vs DXMS) was “substantially increased”. For the same molecule, the “bone volume fraction (BV/TV) and bone mineral density (BMD)” value [12, 15] was “significantly enhanced”, the “trabecular and cortical bone thickness (micro-CT)” value [12, 15] was “significantly improved” and the “immunofluorescence signals of Notum in cortical bone tissues” value [12, 16] was “significantly decreased”. The “immunofluorescence signals of Notum in marrow cavity” value [12, 16] was “hardly decrease”, the “new bone formation (double labeling)” value ([12]; tibia, vs DXMS-challenged group) was “active new bone formation” and the “organ injury (H&E, pathological examination)” value ([5]; 14 consecutive days, mice) was “no organ injury was observed”. For the same molecule, the overall mortality rate ([5]; 14 consecutive days, mice) was 0%, the “serological indicators of organ injury (ALT, AST, CK, CREA)” value ([5]; 14 days, vs control) was “no significant difference” and the “serum levels of TC and TG” value ([5]; 14 days, vs control) was “decreased”. For the same molecule, the spleen coefficient ([5]; 14 days, vs control) was “slight decline” and the organ coefficient ([5]; 14 days, vs control, except spleen) was “no significant difference”.

In the case of `O=c1oc2cc(O)ccc2c2oc3cc(O)ccc3c12` [Coumestrol], the IC50 [3] is reported as 12800 ± 2440 nM.

In the case of `O=c1ccc2ccc3occc3c2o1` [Isopsoralen], the “effect on ALP levels (osteoblast differentiation)” value [1] is reported as “relatively weak”, the IC50 [2] is reported as 71.9 ± 11 nM and the IC50 [3, 13] is reported as 72.7 ± 5.03 nM. For the same molecule, the “formation of reactive intermediates” value [11] was “metabolically bioactivated by CYPs to generate reactive intermediates”, the “cytotoxicity towards MC3T3-E1 cells” value [4] was “weak cytotoxicity” and the body weight ([5]; 14 consecutive days, mice) was “significantly decreased”. For the same molecule, the death of mice ([5]; 14 consecutive days, mice) was “the mice began to die”, the “organ injury (H&E, pathological examination)” value ([5]; 14 consecutive days, mice) was “varying degrees of organ injury” and the “organ coefficients of the heart, liver and kidney” value ([5]; 14 days, vs control) was “remarkably elevated”. For the same molecule, the “serum levels of AST and ALT” value ([5]; 14 days, vs control) was “elevated” and the “serum levels of CK, UREA and TG” value ([5]; 14 days, vs control) was “decrease”.

With “PTH: parathyroid hormone 1–34, positive drug for treating osteoporosis (SVSEIQLMHNLGKHLNSMERVEWLRKKLQDVHNF; Parathyroid hormone; UniProt P01270 32-65, looked up, fragment) [reference compound]” the “effect on weight loss induced by DXMS” value [12, 14] was “neither PTH (positive control for osteoporosis) nor 5-MP (20 and 40 mg/kg) could significantly reverse the weight loss”.

In the case of `COc1c2occc2cc2ccc(=O)oc12` [8-Methoxypsoralen], the IC50 [3] is reported as 9450 ± 1380 nM.

With `C[C@@H]1C[C@H]2[C@@H]3CCC4=CC(=O)C=C[C@]4(C)[C@@]3(F)[C@@H](O)C[C@]2(C)[C@@]1(O)C(=O)CO` [DXMS, dexamethasone, reference compound] the cells diminished ([4]; 200 μmol/L) was “approximately 50%”.
